Screens: PubChem, several laboratories
UPR CHOP act – activators of apoptotic arm of unfolded protein response (CHOP); CHO-CHOP luciferase reporter, UPR activation, luminescence; percent of tunicamycin response over DMSO baseline; activation, % at 10 µM; hit rate 0.34% among 330,000; AID 449763;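 active = at 10 µM dose, activation of 40% or more, normalized to positive control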;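 note: 100% = tunicamycin at 10 µg/mL and 0% = DMSO alone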
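Assay system: CHO-CHOP cells, stable luciferase reporter of PERK-eIF2a-CHOP signalling / Buffer or medium: F12 plus 10% serum / Compound dosing: one dose, 10 µM in 0.5% DMSO / Times: 6 h compound treatment, 37 °C / Technique: luciferase luminescence / Read-out: % reporter activation, DMSO baseline versus tunicamycin full activation / Benchmarks: tunicamycin and DMSO controls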
SKKanGAS inh – SKKanGAS growth inhibition. S. pyogenes SKKanGAS, kanamycin growth, BacTiter-Glo, 6 h. inhibition, % at 7.5 µM. hit rate 1.3% among 300,000;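 active = mean replicate score, as percent of positive control median, at least 50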;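 note: strain carries kanamycin resistance gene driven by streptokinase promoter and grows in 40 µg/ml kanamycin; loss of luminescence reflects streptokinase promoter inhibition or plain growth inhibition; 0% = median of DMSO wells and 100% = positive control at its reference dose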
Mdm2 MdmX PPI – inhibitors of human Mdm2/MdmX interaction | hit rate 3% among 330,000 | O15151+Q00987 | inhibition, % at 8 µM | SaOS-2 split-luciferase Mdm2/MdmX complementation, luminescence;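 active = inhibition of at least 50% at 8 µM in the primary screen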
Target sequence (O15151 whole entry, looked up): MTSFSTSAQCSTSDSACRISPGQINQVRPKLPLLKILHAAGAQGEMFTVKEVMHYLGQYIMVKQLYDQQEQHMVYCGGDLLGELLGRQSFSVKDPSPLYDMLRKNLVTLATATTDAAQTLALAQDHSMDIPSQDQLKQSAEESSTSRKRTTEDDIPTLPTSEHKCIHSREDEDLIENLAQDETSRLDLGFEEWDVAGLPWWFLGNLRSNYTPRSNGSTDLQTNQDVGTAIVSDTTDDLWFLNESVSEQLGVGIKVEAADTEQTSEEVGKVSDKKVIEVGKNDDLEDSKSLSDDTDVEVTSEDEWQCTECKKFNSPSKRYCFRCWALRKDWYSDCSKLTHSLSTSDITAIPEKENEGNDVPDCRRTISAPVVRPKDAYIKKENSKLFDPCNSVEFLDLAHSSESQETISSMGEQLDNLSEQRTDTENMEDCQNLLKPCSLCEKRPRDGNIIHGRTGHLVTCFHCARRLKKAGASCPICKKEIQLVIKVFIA
Target sequence (Q00987 whole entry, looked up): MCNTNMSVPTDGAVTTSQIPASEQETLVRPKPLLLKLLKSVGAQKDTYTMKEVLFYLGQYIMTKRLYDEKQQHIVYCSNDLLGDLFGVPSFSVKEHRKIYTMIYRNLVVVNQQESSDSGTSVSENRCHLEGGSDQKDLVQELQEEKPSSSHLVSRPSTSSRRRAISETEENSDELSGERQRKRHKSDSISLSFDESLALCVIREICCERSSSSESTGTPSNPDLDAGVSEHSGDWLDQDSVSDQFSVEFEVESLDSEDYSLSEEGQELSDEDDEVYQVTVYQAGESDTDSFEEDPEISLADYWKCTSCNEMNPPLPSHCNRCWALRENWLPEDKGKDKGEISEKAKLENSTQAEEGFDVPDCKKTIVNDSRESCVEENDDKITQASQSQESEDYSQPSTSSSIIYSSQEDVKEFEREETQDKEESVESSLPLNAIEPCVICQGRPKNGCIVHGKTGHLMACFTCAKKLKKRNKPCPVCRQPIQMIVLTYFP
Beta apoptosis – beta cell apoptosis inhibition; AID 435005; hit rate 0.8% among 300,000; protection from apoptosis, % (concentration not given with the values); INS-1E cytokine-induced death, ATP luminescence, 48 h; percent of positive-control rescue, neutral wells zero;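 active = Every replicate reaches about 75%, or at least half do and their mean reaches it too, limit read from the data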;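 note: 0% = cytokine-treated negative control wells and 100% = positive control rescue; higher means more ATP so stronger rescue from cytokine killing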
XBP1 UPR activ – adaptive UPR (XBP1) activation; CHO-XBP1 luciferase reporter, IRE1-XBP1 UPR activation, luminescence; percent of tunicamycin response, DMSO as zero; activation, % at 20 µM; hit rate 0.33% among 330,000; AID 463104;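 active = versus positive control, 20 µM dose yields 30% or more activation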;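 note: 100% = tunicamycin at 10 µg/mL and 0% = DMSO only wells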
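Test system: CHO-XBP1 luciferase reporter cells | Buffer or medium: Serum-containing F12 medium, 10% FBS | Schedule: 6 h compound exposure at 37 °C, 5% CO2 | Detection: Steady-Glo luciferase glow luminescence, 10 min after reagent addition | Read-out basis: Activation, % of tunicamycin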
CSC inhib – blocks cancer stem cells. cancer stem cell-like cells viability, luminescence. inhibition, % at 7.5 µM. hit rate 1.1% among 300,000; in the data active = inhibition above about 75%; tested in HMLE shEcad cells
Mdm2 MdmX conf – human Mdm2/MdmX binding inhibition, confirmed | shares compounds with Mdm2 MdmX PPI | luminescent assay | inhibition, % at 8 µM | hit rate 55% among 10,000; in the data active = inhibition above about 40%
Full FLuc ctr – counter-screen for Mdm2/MdmX inhibitors: full-length luciferase; SaOS-2 full-length luciferase counterscreen, luminescence; shares compounds with Mdm2 MdmX PPI; hit rate 77% among 6,200; AID 504607; inhibition, % at 8 µM;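 active = mean inhibition at 8 µM reaching about 37%, which flags the compound as non-specific, limit read from the data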;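 note: p53-null SaOS-2 cells with luciferase driven by a doxycycline-inducible promoter; compound on cells about two nights before reading with doxycycline added after day one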
Starred values were filed as active, the others as inactive; x = no result given. Most compounds without a hit are left out; they make up all but 4.8% or so of the library.

SMILES	UPR CHOP act	SKKanGAS inh	Mdm2 MdmX PPI	Beta apoptosis	XBP1 UPR activ	CSC inhib	Mdm2 MdmX conf	Full FLuc ctr
Cc1ccccc1C(=O)N1CCN(c2ccc(NC(=S)NC(=O)c3cccs3)cc2)CC1	-1.4	24.5	52.9*	8.9	2.1	48.9	39.6	75.1*
COC(=O)c1ccc(/C=C2/SC(=S)N(CCCC(=O)Nc3ccccn3)C2=O)cc1	-6.8	2.5	75.5*	-11.9	-5.2	63.0	32.4	x
CC1CCCN(c2ncnc3c2cnn3-c2ccc(Cl)cc2)C1 (stereo unspecified)	-10.9	-2.9	95.8*	2.7	-8.8	60.6	95.4*	42.4*
COc1cccc(/C=C2/CN(C)CC3=C2OC(N)=C(C#N)C3c2cccc(OC)c2)c1 (stereo unspecified)	0.2	6.2	35.8	x	-7.5	6.0	x	x
CCN(c1ccc(OC)cc1)S(=O)(=O)c1ccc(-c2cc(C)no2)s1	1.2	1.5	57.2*	3.7	-2.6	-18.8	48.0*	58.9*
CCOc1ccc(N2C(=O)CC(NC3CCN(C(=O)c4ccc(F)cc4)CC3)C2=O)cc1 (stereo unspecified)	-0.3	4.0	11.0	0.3	-6.5	-2.0	x	x
C[C@H](NC(=O)c1nc[nH]c1C(=O)N[C@@H](Cc1ccccc1)C(=O)OC(C)(C)C)C(=O)OCc1ccccc1	-1.1	22.5	7.1	-9.7	-4.2	-5.8	x	x
Cc1ccc(/C=C2\SC(=S)N(CCC(=O)N3CCCCC3)C2=O)cc1	0.7	-0.2	71.8*	-20.3	4.2	x	66.2*	122.1*
O=C(CNC(=O)C(c1ccccc1)c1ccccc1)N/N=C\c1cccc(O)c1	1.0	19.3	-6.0	-1.8	-2.9	3.0	x	x
Cc1cc(Nc2ccccc2)nc(NCc2ccccc2)n1	5.7	-1.7	53.3*	101.2*	2.4	34.4	36.6	58.7*
N/C(=N\OC(=O)c1cccc(Br)c1)c1ccc(Br)cc1	-0.3	4.2	-37.2	0.5	4.4	-18.1	x	x
COc1ccc(CNC(=O)N2CCc3ccccc3C2)cc1Cl	-0.7	-2.6	-13.6	2.9	2.4	14.8	x	x
COc1ccc(NC(=O)Nc2ccc3c(c2)N(C)C(=O)CS3)cc1Cl	0.9	18.1	59.4*	x	1.5	16.7	42.5*	52.9*
Nc1nc(N)c2c(ccc3nccc32)[nH]1	0.2	39.6	50.5*	11.5	-0.7	43.1	38.0	x
CCOC(=O)c1sc2ncn(CC(=O)Nc3cc(C)on3)c(=O)c2c1C	-0.5	x	55.0*	x	6.0	x	-9.6	x
CN(CC1CCCN(CCc2ccc(Cl)cc2)C1)C(=O)c1ccco1 (stereo unspecified)	0.5	-0.7	1.8	-1.8	-1.5	-2.9	x	x
Cc1ncc(CN2CCC(n3nccc3NC(=O)c3ccccc3)CC2)s1	4.2	16.0	12.1	-5.3	-1.7	-5.6	x	x
COc1cccc2sc(Nc3nnc(-c4ccc(F)cc4)o3)nc12	1.1	88.3*	63.5*	25.6	2.9	107.2*	40.6*	67.0*
Cc1ccc(OCCNC(=O)c2cncc(Br)c2)cc1C	-4.9	-3.0	60.3*	-12.4	-5.2	53.3	48.3*	59.6*
COC(=O)c1ccc(C(NC(=O)OCc2ccccc2)/C(F)=C/[C@@H](C)C(=O)NCc2ccc(-c3ccccc3)cc2)cc1 (stereo partly specified)	12.7	x	38.4	-2.1	12.1	8.2	x	x
Cc1ccccc1CNC(=O)C1CCCN(c2nnc(C)c3c(C)n(-c4ccccc4)nc23)C1 (stereo unspecified)	0.4	3.3	33.3	10.8	-2.4	10.6	x	x
COc1ccc(-n2c(C)c(C)c3c(N)ncnc32)cc1	0.5	2.0	45.4	-11.3	3.0	-0.9	x	x
